OX1R antag-1 – antagonists of human orexin 1 receptor. 0.43% of 330,000 active. inhibition, % at 5 µM. O43613. CHO/OX1R cells, Fluo-8 calcium fluorescence, orexin A;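 active = inhibition above its plate's threshold, mean inhibition of all tested compounds on the plate plus 3 SD, cut at about 37% in these data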;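 also: 0% = orexin A challenge wells and 100% = SB-334867-A antagonist wells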
TAAR1 ag – agonists of human TAAR1; Q96RJ0; CHO RD-HGA16 TAAR1, Fluo-8 calcium fluorescence; vehicle wells 0%, saturating PEA agonist 100%; activation, % at 3 µM; 0.99% of 360,000 active; AID 624467;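 active = activation above the mean activation of all test compounds in the run plus 3 SD, cut at about 38% in these data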
Target sequence (Q96RJ0 whole entry, looked up): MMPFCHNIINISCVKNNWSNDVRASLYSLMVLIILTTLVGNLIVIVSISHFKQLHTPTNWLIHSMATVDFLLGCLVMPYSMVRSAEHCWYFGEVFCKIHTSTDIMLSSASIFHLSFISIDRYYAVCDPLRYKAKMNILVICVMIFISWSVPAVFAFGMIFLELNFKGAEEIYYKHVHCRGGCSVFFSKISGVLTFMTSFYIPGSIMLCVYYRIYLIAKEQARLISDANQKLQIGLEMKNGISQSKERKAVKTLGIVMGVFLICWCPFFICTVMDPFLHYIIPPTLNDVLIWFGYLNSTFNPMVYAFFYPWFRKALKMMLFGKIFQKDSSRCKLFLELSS
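System: CHO-derived RD-HGA16 cells with stable Gα16 and human TAAR1 / Times: 17-24 h plating, Fluo-8 75 min 37 °C, 30 min RT / Technique: calcium-sensitive Fluo-8 signal, excitation 470-495, emission 515-575 nm / Measure: % activation relative to PEA EC100 response / Benchmarks: DMSO and PEA EC100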
CHO parental Ca – counter-screen: ATP calcium response change in parental CHO cells | parental CHO-K1, ATP-induced calcium, Fluo-8 fluorescence | inhibition, % at 5.6 µM | 0.63% of 330,000 active;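 active = inhibition above that plate's mean sample inhibition plus 3 SD, cut at about 26% in these data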;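 also: 0% = ATP-challenged DMSO wells and 100% = DMSO wells without ATP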
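Measured by: calcium-sensitive Fluo-8 fluorescence / Test system: CHO parental line / Controls: ATP-challenged DMSO wells low, unchallenged DMSO wells high / Measure: % inhibition / Compound: single nominal dose of 5.6 µM per compound / Replicates: single well per compound, no replicates / Reagent: ATP as calcium-mobilizing challenge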
TAAR1 antag – human TAAR1 antagonism; Q96RJ0; CHO RD-HGA16 TAAR1, Fluo-8 calcium fluorescence, antagonist; inhibition, % at 3 µM; 1.5% of 360,000 active; AID 624466;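 active = inhibition above a per-plate cutoff, the mean inhibition of test compounds on that plate plus 3 SD, cut at about 49% in these data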;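 also: 0% = DMSO plus EC80 beta-PEA response and 100% = DMSO alone without agonist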
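Material: RD-HGA16 CHO cells with stable hTAAR1 and Gα16; Dosing: single nominal final test compound concentration of 3 µM; Schedule: seeding 17-24 h prior, 75-min 37 °C, 30-min RT dye loading; Detection: kinetic Fluo-8 calcium fluorescence measurement; Measure: % inhibition from peak post-agonist over basal fluorescence ratio; Benchmarks: vehicle and agonist controls.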
GPR7 antagonist – human neuropeptides B/W receptor 1 antagonism; GPR7-expressing cells, fluorescence antagonist assay; inhibition, % at 4.4 µM; 1.1% of 290,000 active; AID 1861; in the data active = inhibition above about 16%, passing the limit was not always enough;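 also: cells stimulated with the agonist NPW; 0% = agonist with vehicle and 100% = vehicle without agonist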
Target sequence (P48145 whole entry, looked up): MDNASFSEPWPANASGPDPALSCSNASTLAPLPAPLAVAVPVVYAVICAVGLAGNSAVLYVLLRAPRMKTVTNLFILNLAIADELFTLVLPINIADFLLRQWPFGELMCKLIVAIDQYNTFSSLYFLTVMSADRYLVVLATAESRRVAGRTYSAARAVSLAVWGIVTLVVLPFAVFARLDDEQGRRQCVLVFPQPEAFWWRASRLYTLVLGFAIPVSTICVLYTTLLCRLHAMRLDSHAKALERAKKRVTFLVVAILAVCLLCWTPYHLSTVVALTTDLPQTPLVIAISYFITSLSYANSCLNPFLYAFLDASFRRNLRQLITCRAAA
OX1R antag-2 – antagonists of human orexin 1 receptor (OX1R); O43613; OX1R-expressing cells, FRET antagonist read-out; inhibition, % at 6.6 µM; 1.8% of 330,000 active; AID 485270; in the data active = inhibition mostly above about 38%, no sharp cut-off; inactive = mostly below about 40%;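 also: 0% = agonist challenge alone and 100% = reference antagonist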
GPR7 antag cf – confirmation of human GPR7 antagonists. shares compounds with GPR7 antagonist. GPR7-expressing cells, calcium fluorescence antagonist mode. inhibition, % at 4.4 µM. 52% of 2,400 active; in the data active = inhibition above about 24%;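 also: stimulated with the GPR7 agonist NPW; 0% = agonist plus vehicle and 100% = vehicle alone without agonist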
MCHR1 antag – MCHR1 (human) antagonism in GPR7 counter-screen; shares compounds with GPR7 antagonist; MCHR1-expressing cells, fluorescence antagonist assay; inhibition, % at 4.4 µM; 62% of 2,400 active; AID 2148; in the data active = inhibition above about 22%;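 also: 0% = vehicle with agonist and 100% = vehicle without agonist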
Numbers without * were called inactive; . = not tested or not shown; ! = a repeat was not active. Only some compounds are listed: those with a hit (about 4.6% of all), similar ones and a draw of the others.

SMILES	OX1R antag-1	TAAR1 ag	CHO parental Ca	TAAR1 antag	GPR7 antagonist	OX1R antag-2	GPR7 antag cf	MCHR1 antag
O=C(Nc1ccccc1)OCCCc1ccccc1	-19	-2	-15	-16	-7	10	.	.
CC(C)OC(=O)CSc1nnc(CNc2ccc(Cl)cc2)n1Cc1ccccc1	53*	15	55*	29	26*	50	24*	51*
N/C(=N/OC(=O)c1cccc([N+](=O)[O-])c1)c1cccc([N+](=O)[O-])c1	9	2	0	-14	-11	10	.	.
CCOC(=O)N1CCN(C(=O)c2ccccc2NC(=O)COc2ccccc2)CC1	-20	9	-9	16	-7	11	.	.
CCOc1ccccc1N=c1oc2cc(O)ccc2cc1C(=O)NCC1CCCO1 (stereo not drawn)	-3	7	-12	29	29*	5	19	20
C[C@H](CO)N1C[C@H](C)[C@H](CN(C)C(=O)c2ccccc2)Oc2cc(Br)ccc2S1(=O)=O	.	4	.	-1	.	.	.	.
COCCCOc1cc(NCc2ccccc2)c2ncn(C(C)C)c2c1	-22	15	-19	-9	.	14	.	.
CCc1ccc2nc(N(CCCN(C)C)C(=O)c3ccc(S(=O)(=O)N(C)C4CCCCC4)cc3)sc2c1	8	39*	14	51*	36*	20	56*	54*
Fc1cccc(Cc2c(-c3ccccc3)nc3c4ccccc4ccn23)c1	.	1	.	-4	.	.	.	.
CCOC(=O)c1cnc(-n2nc(C)cc2C)nc1NC1CCCCC1	74*	31	71*	23	28*	15	77*	73*
CCN(CC)c1ccc(/C=C/c2ccc3ccc(OC)cc3[n+]2CC)cc1	28	7	59*	6	47*	33	65*	65*
CCOCCOc1cccc(C(=O)NC(C)c2ccc3ccccc3c2)c1 (stereo not drawn)	-33	1	-14	21	-10	13	.	.
CCN(c1ccccc1)S(=O)(=O)c1cc(C(=O)Nc2cccc(Cl)c2)ccc1F	-2	7	12	32	26*	21	9	51*
CCN(CC(=O)Nc1cc(Cl)ccc1C)c1ncnc2sc(C)c(C)c12	-22	2	-16	11	23*	25	11	44*
COC(=O)c1ccc(COC(=O)c2cccn2C)o1	-14	1	-2	-7	6	10	.	.
CCOC(=O)c1ccc(N2CCCCC2)c(NS(=O)(=O)c2ccc(C)cc2)c1	-31	0	-5	-29	25*	5	15	62*
COc1ccc2nc(NC(=O)CSc3cn[nH]n3)sc2c1	1	0	-2	11	10	8	.	.
CC(CCc1ccccc1)NC(=O)Cc1ccccc1 (stereo not drawn)	-15	11	-11	-1	-8	10	.	.
CC(=O)c1ccc(N2CCN(S(=O)(=O)c3ccc4c5c3CC(=O)N5CC(C)S4)CC2)cc1 (stereo not drawn)	-7	.	-9	.	25*	13	11	41*
COc1ccc(CC(=O)OCC(=O)Nc2ccc3[nH]c(=O)[nH]c3c2)cc1OC	.	1	.	-4	.	.	.	.
O=c1cc(NCc2ccco2)[nH]c(=O)n1-c1ccc(Br)cc1	-16	4	-1	-1	0	14	.	.
CC(C)CC(=O)Nc1ncc([N+](=O)[O-])s1	3	2	-4	-18	11	24	.	.
COc1cc(/C=C(\C#N)C(=O)Nc2cccc(C(=O)O)c2)ccc1OCc1ccc(Cl)cc1	-13	2	-9	6	4	13	.	.
CCOc1ccc(-n2c(SCc3nc(-c4ccc(C)cc4)no3)nnc2-c2ccncc2)cc1	-38	5	-24	9	37*	15	29*	31*
CSc1nnc(-c2cccn(Cc3ccccc3)c2=O)o1	-22	3	-16	-5	-8	27	.	.
SMILES	OX1R antag-1	TAAR1 ag	CHO parental Ca	TAAR1 antag	GPR7 antagonist	OX1R antag-2	GPR7 antag cf	MCHR1 antag
CN1C(=O)C(=O)N(CC(=O)Nc2ccccc2OC(F)F)C1=O	7	1	4	13	.	-1	.	.
CCn1cc(C(=O)N2CCN(c3ccc(OC)cc3)CC2)c2cc(OC)c(OC)cc2c1=O	-6	7	-25	-19	39*	8	-14	-8
CCOC(=O)Cc1csc(NC(=O)c2cc(OC)cc(OC)c2)n1	-10	2	-7	-2	-2	19	.	.
CCNC(=O)OC[C@H]1O[C@H](C#Cc2ccc(C(C)(C)C)cc2)C=C[C@H]1O	.	1	.	-2	.	.	.	.
O=C(NNC(=O)c1ccccc1O)c1cc2ccccc2o1	-24	10	-21	-13	.	25	.	.
COc1ccccc1N1CCN(CC(=O)Nc2ccc(C)c(F)c2)CC1	-14	6	-29	-14	26*	3	-3	1
COc1ccc(-c2ccc(=O)n(Cc3ccc([N+](=O)[O-])cc3)n2)cc1	24	4	17	-8	36*	21	52*	83*
CCc1cccc(CC)c1NC(=O)CN1CC(C)SC1=NC1CCCCC1 (stereo not drawn)	-27	15	-15	-3	38*	9	55*	33*
COc1ccc(CCNCC(O)c2ccccc2)cc1 (stereo not drawn)	-12	10	-7	-21	4	-4	.	.
CCOC(=O)C1CCN(CCC(=O)Nc2ccccc2)CC1	-4	4	-10	-19	51*	13	3	-4
O=C(COC(=O)c1cc(S(=O)(=O)N2CCOCC2)cs1)c1ccccc1	-16	6	-11	7	25*	7	9	11
COC(=O)NCCc1cc(OC)c(OC)cc1S(=O)(=O)N1CC(=O)Nc2ccccc21	-21	2	2	-15	1	-6	.	.
Nc1nonc1-n1nnc(C(=O)N/N=C/c2cccnc2)c1CSc1ccccc1	10	13	-9	29	0	28	.	.
CCc1ccc([C@@H]2C[C@H]3CN(Cc4ccccc4OC)C(=O)[C@]34CCCN24)cc1	-23	7	-18	-9	24*	10	3	-1
Cc1ccc(C)c(NC(=S)NC23CN4CN(CN(C4)C2)C3)c1	-2	2	-4	-13	-12	11	.	.
Cc1ccc(S(=O)(=O)Nc2n[nH]nc2C(=O)NC2CCCCC2)cc1	-10	3	-8	-4	-19	9	.	.

Screening data from PubChem BioAssay.
